Source: PubChem
UBC13 inh: inhibitors of human UBC13 polyubiquitin chain formation. P61088. 0.47% of 330,000 active. inhibition, % at 20 µM. AID 485273. TR-FRET; in the data active = inhibition above about 45%, passing the limit was not always enough
PfM18AAP inh: PfM18AAP enzyme inhibition. 1.2% of 290,000 active. inhibition, % at 7.35 µM. recombinant PfM18AAP, H-Glu-NHMec fluorogenic cleavage;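 active = inhibition above the campaign mean inhibition over all tested compounds plus 3 SD, cut at about 28% in these data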;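 note: 0% = plate median of test compound wells and 100% = 2 mM ZnCl2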
ZTA counter: ZTA (EBV) inhibition in EBNA-1 counter-screen; P03206; ZTA-DNA binding, fluorescence polarization; inhibition, % at 11 µM; 0.15% of 320,000 active; AID 2234; in the data active = inhibition above about 33%
PfGluPho inh: PfG6PD (Plasmodium falciparum) enzyme inhibition; PfGluPho enzyme, NADPH resazurin-diaphorase fluorescence; inhibition, % at 20 µM; 0.78% of 350,000 active; AID 504690;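 active = inhibition reaching at least a set limit at 20 µM in the primary screen, cut at about 59% in these data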;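 note: 0% = DMSO wells with substrate and 100% = DMSO wells lacking glucose-6-phosphate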
Apaf-1 inh: human Apaf-1 inhibition | reconstituted apoptosome caspase-3 activity, DEVD-Rh110 fluorescence | inhibition, % at 20 µM | 0.71% of 330,000 active; active = inhibition of at least 40% at 20 µM;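 note: plate controls were DMSO wells for no effect and DEVD-CHO caspase inhibitor wells for full effect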
Target sequence (O14727 whole entry, looked up): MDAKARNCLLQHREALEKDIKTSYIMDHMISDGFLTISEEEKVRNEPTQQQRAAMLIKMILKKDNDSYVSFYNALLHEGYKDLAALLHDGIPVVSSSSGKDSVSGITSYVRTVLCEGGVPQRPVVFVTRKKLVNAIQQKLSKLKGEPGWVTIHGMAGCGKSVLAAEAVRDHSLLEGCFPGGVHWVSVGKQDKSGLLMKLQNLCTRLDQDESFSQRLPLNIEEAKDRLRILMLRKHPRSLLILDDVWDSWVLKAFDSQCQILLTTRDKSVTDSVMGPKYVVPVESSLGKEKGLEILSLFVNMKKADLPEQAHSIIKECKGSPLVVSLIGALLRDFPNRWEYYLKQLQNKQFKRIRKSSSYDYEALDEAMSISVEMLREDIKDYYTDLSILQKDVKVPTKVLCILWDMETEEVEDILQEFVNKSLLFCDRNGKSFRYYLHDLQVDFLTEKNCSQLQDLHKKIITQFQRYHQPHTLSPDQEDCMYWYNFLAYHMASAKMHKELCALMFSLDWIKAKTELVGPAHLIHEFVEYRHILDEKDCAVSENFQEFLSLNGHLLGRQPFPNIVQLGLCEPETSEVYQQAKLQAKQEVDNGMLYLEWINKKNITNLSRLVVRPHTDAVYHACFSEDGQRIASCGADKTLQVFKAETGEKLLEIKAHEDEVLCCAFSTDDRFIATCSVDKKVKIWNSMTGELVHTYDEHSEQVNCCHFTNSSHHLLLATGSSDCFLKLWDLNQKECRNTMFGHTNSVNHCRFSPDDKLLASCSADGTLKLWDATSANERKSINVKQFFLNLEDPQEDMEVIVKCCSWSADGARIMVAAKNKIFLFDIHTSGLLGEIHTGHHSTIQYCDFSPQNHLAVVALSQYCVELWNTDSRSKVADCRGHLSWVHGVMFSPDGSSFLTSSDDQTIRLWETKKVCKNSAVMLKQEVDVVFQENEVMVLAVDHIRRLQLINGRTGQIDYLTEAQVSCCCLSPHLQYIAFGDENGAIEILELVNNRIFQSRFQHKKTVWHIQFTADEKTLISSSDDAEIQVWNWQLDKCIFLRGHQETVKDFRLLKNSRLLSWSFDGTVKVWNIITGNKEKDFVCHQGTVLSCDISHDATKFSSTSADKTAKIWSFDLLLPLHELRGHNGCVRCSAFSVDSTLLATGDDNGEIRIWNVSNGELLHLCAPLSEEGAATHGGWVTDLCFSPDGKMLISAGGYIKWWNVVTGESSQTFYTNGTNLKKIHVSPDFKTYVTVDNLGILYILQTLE
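Assay system: Apoptosome proteins | Medium: pH 7.5 Hepes buffer with CHAPS, BSA, DTT | Also added: Cytochrome c and DEVD-Rh110 substrate | Times: 30 min plus 50 min, RT | Detection: Rhodamine 110 fluorescence at Ex 480/Em 540 nm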
EBNA-1 inh: blocks EBNA-1 binding to DNA; EBNA-1 DNA binding, fluorescence polarization; 0.34% of 300,000 active; inhibition, % at 14.8 µM; in the data active = inhibition above about 28%
PfG6PD confirm: PfG6PD inhibition, single-dose confirmed; shares compounds with PfGluPho inh; recombinant PfGluPho, NADPH-diaphorase-resazurin fluorescence; inhibition, % at 20 µM; 34% of 2,400 active; AID 504753;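 active = inhibition of at least 50% at 20 µM in any single replicate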;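 note: 0% = DMSO with substrate and 100% = DMSO lacking glucose-6-phosphate substrate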
Diaphorase 10uM: inhibits diaphorase or oxidizes, flagging false PfG6PD hits; shares compounds with PfGluPho inh; inhibition, % at 20 µM; diaphorase-coupled resazurin reduction, fluorescence, NADPH 10 uM; 39% of 820 active;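 active = average inhibition reaching 50% or more with the compound at 20 µM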;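 note: resorufin red fluorescence formed as diaphorase reduces resazurin using NADPH; 0% = DMSO with enzyme and 100% = DMSO without enzyme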
Diaph ctr 30uM: inhibits diaphorase or oxidizes, flagging false PfG6PD hits | shares compounds with PfGluPho inh | Diaphorase/resazurin coupled assay, resorufin fluorescence, 30 uM NADPH | inhibition, % at 20 µM | 29% of 820 active | AID 504863;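 active = inhibition averaging 50% or more, tested at 20 µM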;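 note: 0% = DMSO with enzyme and 100% = DMSO wells lacking diaphorase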
Numbers without * were called inactive; / = no result shown. Sampled rows, rich in hits. Any-hit rate of the full collection: about 2.9%.

SMILES	UBC13 inh	PfM18AAP inh	ZTA counter	PfGluPho inh	Apaf-1 inh	EBNA-1 inh	PfG6PD confirm	others
CC(C)Cn1c(N)c(C(=O)COC(=O)c2cc(-c3ccco3)nc3ccccc23)c(=O)n(C)c1=O	-54	-2	7	71*	37	-7	4
CCOc1ccccc1N(CC(=O)N/N=C/c1cc(Br)ccc1OC)S(C)(=O)=O	1	4	10	118*	24	5	72*	Diaphorase 10uM=70*;Diaph ctr 30uM=56*
Fc1ccc(C2=Nn3c(Cc4ccccc4F)nnc3SC2)cc1	-1	5	4	7	13	1	/
CCc1nnc(NC(=O)CSc2nnc(CSc3nc(C)cc(C)n3)n2CC)s1	/	1	/	/	/	/	/
COc1ccc(/C=N/NC(=O)c2ccc(CN3C(=O)c4cccc5cccc3c45)cc2)cc1O	24	3	19	58	-15	14	/
O=c1cnnc(N/N=C/c2ccccn2)[nH]1	-17	8	-23	46	0	-7	27
CCc1nnc(NC(=O)c2c(C)nn(-c3ccccc3)c2Cl)s1	8	6	-15	-12	1	-6	/
O=S(=O)(c1ccccc1Cl)N1CCC(O)(c2cccnc2)CC1	0	4	-2	7	-1	3	/
COC(=O)CCCC1=CC2=CC(=O)C(C)(OC(=O)c3cccs3)C(=O)C2=CN1CCc1ccccn1 (stereo unspecified)	-44	/	-6	70*	17	5	23
CCOC(=O)N1CCN(C(=O)c2ccc(NS(=O)(=O)c3ccc4[nH]c(=O)[nH]c4c3)cc2)CC1	0	/	11	-9	-1	1	/
O=C(CCc1ccc(S(=O)(=O)N2CCOCC2)cc1)N/N=C/c1ccc(O)c(O)c1O	10	12	19	68*	8	3	60*	Diaphorase 10uM=33;Diaph ctr 30uM=43
CCOC(=O)c1nc(NCc2ccccc2)sc1C	18	25	17	68*	12	3	26
O=C(Nc1sc2c(c1C(=O)O)CCC2)c1cccc(Cl)c1	0	-2	14	62*	0	13	35
O=c1[nH]c2ccccc2n1CCC1CCCCC1	12	-4	-9	0	8	-6	/
c1cc2c3c(cccc3c1)C(N1CCCCCC1)=N2	-4	7	18	15	11	13	/
O=C(Nc1ccccc1)N(O)c1ccc(Cl)cc1	-10	-16	5	87*	3	-3	35
COC(=O)[C@H](Cc1ccccc1)NC(=O)Nc1ccc(C)cc1	3	-11	-8	-1	-9	10	/
Cc1ccc2nc(Cl)c(/C=N/Nc3ccc(C(=O)O)cc3)cc2c1	4	-12	21	60*	-16	5	32
COc1ccc(CN2C(=O)C(CC(=O)NCc3cccs3)CC(C(=O)N(C(C)C)C(C)C)=C2C)cc1 (stereo unspecified)	/	/	/	1	/	/	/
COc1cccc(CNC(=O)CSc2nc3c(oc4ccccc43)c(=O)n2CC2CCCO2)c1 (stereo unspecified)	2	/	-12	37	9	-3	/
CCN(CC)c1ccc(N)cc1S(=O)(=O)Nc1ccccc1OC	-2	24	-9	67*	5	-6	35
O=Cc1ccc(OC(=O)c2cccnc2)cc1	3	5	-10	-5	0	0	/
O=C(Cn1cc(C(=O)C2CC2)c2ccccc21)NCc1ccc2c(c1)OCO2	18	0	10	-12	4	2	/
CCn1c(C)nc2cc(C(=O)NNC(=O)c3ccc(C)cc3)ccc21	1	/	12	36	-5	/	/
C#CCOCCOCCOCCNc1nc(N2CCN(C(=O)[C@H](CCC(=O)O)n3cc(C(N)CC(C)C)nn3)CC2)nc(N2CCN(C(=O)[C@H](Cc3ccc(O)cc3)n3cc(C(N)CC(C)C)nn3)CC2)n1 (stereo partly specified)	2	-5	7	6	-3	7	/
SMILES	UBC13 inh	PfM18AAP inh	ZTA counter	PfGluPho inh	Apaf-1 inh	EBNA-1 inh	PfG6PD confirm	others
Cc1nc2ccccn2c1-c1ccnn1S(=O)(=O)c1ccc(F)cc1	2	-2	5	77*	-4	0	56*	Diaphorase 10uM=44;Diaph ctr 30uM=59*
O=C(CNC(=O)c1cc(Cl)nc2ccccc12)Nc1ccccc1Br	19	/	11	4	-14	/	/
COc1ccc(CN(C)S(=O)(=O)c2nnc(NC(=O)c3ccc(C)cc3)s2)cc1OC	-9	-15	4	88*	6	-19	70*	Diaphorase 10uM=39;Diaph ctr 30uM=27
NC1=C(Br)C(=O)c2ncccc2C1=O	/	/	/	108*	/	/	86*	Diaphorase 10uM=78*;Diaph ctr 30uM=74*
COc1ccccc1CN(C(=O)CNC(=O)c1ccco1)C(C(=O)NCC1CCCO1)c1ccccc1 (stereo unspecified)	-1	2	-3	-6	0	-5	/
CN(C)c1ccc(C(=S)N2CCN(Cc3ccccc3)CC2)cc1	-3	55*	-14	69*	10	-9	46
Cc1sc2nc(SCC(=O)NCc3ccco3)n(Cc3ccccc3)c(=O)c2c1C	-4	11	-20	6	19	15	/
Cc1ccc(C)c2sc(NC(=O)c3ccc(N4CCCCC4)c([N+](=O)[O-])c3)nc12	-25	4	6	19	-8	6	/
CCCNC(=O)CN1CCN(c2cc3ccccc3c(Cl)n2)CC1	-2	5	5	-21	27	4	/
O=C1/C(=C\c2ccc(Cl)c(Cl)c2)CN(C(=O)CCN2CCOCC2)C/C1=C/c1ccc(Cl)c(Cl)c1	/	/	/	60*	/	/	25
Cc1ccc(N=c2ssnc2Cl)cc1	-8	9	11	91*	6	-6	43
Cc1ccc(S(=O)(=O)N2CCN=C2SCc2ccccc2)cc1	7	-13	-2	69*	4	2	24
Clc1cccc(Nc2ncnc3c2cnn3-c2ccccc2)c1	21	/	13	83*	14	0	-9
CCn1c(SCC(=O)Nc2ccccc2OC)nnc1-c1cnccn1	8	3	8	78*	-14	6	53*	Diaphorase 10uM=43;Diaph ctr 30uM=45
Cc1ccc(S(=O)(=O)/N=C2/C=C(C3C(=O)CC(C)(C)CC3=O)C(=O)c3ccccc32)cc1	-29	-1	12	72*	28	-7	73*	Diaphorase 10uM=43;Diaph ctr 30uM=45
COC(C[C@@H](O)C[C@H](O)[C@@H](C)OCc1ccccc1)OC	-1	/	/	8	3	/	/
COC(=O)c1ccccc1N/C=C1\CCc2c(c(C)nn2-c2ccccn2)C1=O	-22	20	-10	74*	69*	8	64*	Diaphorase 10uM=12;Diaph ctr 30uM=-4
COc1ccc(Cl)cc1NC(=O)CN(C)C(=O)Cc1ccc2c(c1)CCC2	3	-14	7	84*	12	9	57*	Diaphorase 10uM=53*;Diaph ctr 30uM=52*
CCCCn1c(SCC(=O)c2ccc(OC)cc2OC)nc2cc(S(N)(=O)=O)ccc21	-36	7	5	96*	24	-9	42
CCC(C)c1ccc(NC(=S)NC(C)C2CCCO2)cc1 (stereo unspecified)	3	3	5	-7	-11	13	/
